Experimental data pooled from the literature.
Protocols differ between the studies behind these lines.
Target: Serine/threonine-protein kinase Chk1 (CHEK1, Homo sapiens, UniProt O14757)
Action: inhibitor

SMILES	assay	test system	setting	inhibition [%]
CCN1CCN(Cc2ccc(NC(=O)c3ccc(C)c(Oc4ccnc5[nH]ccc45)c3)cc2C(F)(F)F)CC1	target engagement in cells, chemoproteomics	A-375	0.5 µM	-141
Cc1ccc(Nc2nccc(N(C)c3ccc4c(C)n(C)nc4c3)n2)cc1S(N)(=O)=O	enzyme activity		0.3 µM	2
CS(=O)(=O)Nc1cccc(-c2csc(NC(=O)CSc3nc4nccnc4c(=O)n3CCc3ccccc3)n2)c1	enzyme activity		10 µM	-3
c1ccc(CNc2nc(N3CCOc4ccccc43)nc3c2CCCC3)cc1	target engagement in cells, chemoproteomics		20 mM	-3.2
CN(C)C1CCN(CC#Cc2nn(C3CCCC3)c3nc(NCc4ccccc4)ncc23)C1 (stereo not shown)	enzyme activity, FRET		1 µM	-5
COc1cc2ncnc(Nc3ccc(Oc4ccccc4)c(C)c3C)c2cc1OC	enzyme activity		1 µM	1
CNC(=O)c1cc(Oc2ccc(NC(=O)Nc3ccc(Cl)c(C(F)(F)F)c3)cc2)ccn1	enzyme activity		0.3 µM	-5
CCCCNc1ncc2c(-c3ccc(F)cc3)nn(C[C@H]3CC[C@H](N)CC3)c2n1	target engagement in cells, chemoproteomics		20 mM	-8.8
Cc1ncc([N+](=O)[O-])n1C(=NO)c1ccccc1C(F)(F)F	enzyme activity		10 µM	19.2
C=CC(=O)Nc1cc(Nc2nccc(Nc3cc(Cl)c(F)cc3C(C)(C)O)n2)c(OC)cc1N1CC[C@@H](N(C)C)C1	enzyme activity		1 µM	9
CNCc1ccc(-c2cc(-c3nc(-c4ccc(S(=O)(=O)C(C)C)cc4)cnc3N)on2)cc1	enzyme activity		0.4 µM	15
CCOc1cc(-c2nncn2C)ccc1Nc1ncc2cc(C)nc(NCC(C)(C)C)c2n1	enzyme activity, FRET		1 µM	< 15
CCN1CCN(Cc2ccc(NC(=O)c3ccc(C)c(/C=C/c4cnc5[nH]ccc5c4OC)c3)cc2C(F)(F)F)CC1	target engagement in cells, chemoproteomics	A-375	0.5 µM	-126
